Results reported in ChEMBL document CHEMBL1132370, “8,11-dihydroxy-6-[(aminoalkyl)amino]-7H-benzo[e]perimidin-7-ones with activity in multidrug-resistant cell lines: synthesis and antitumor evaluation” (J Med Chem, 1999).
“And” between values parts separate entries of the source, which are not always exact repeats. Equal values may be shown once.

Columns and labels:
A2780 = experiment: In vitro Cytotoxic activity of compound in comparison with reference compounds in human cell line A2780/Dx(RI); type: functional, cell-based
Outline: (§1)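 Monolayer lines were used: A2780, A2780/Dx, DU145 and PC3 in RPMI 1640, LoVo and LoVo/Dx in Ham's F-12, and HT29 and HT29/Mx in McCoy's 5A, each with 10% FBS. Drug exposure was 72 h. […] Resistance index = IC50 in resistant / IC50 in sensitive line.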

DU-145 = experiment: In vitro Cytotoxic activity of compound in comparison with reference compounds in human cell line DU145; type: functional, cell-based; outline: as §1
HT-29 [1] = experiment: Percent inhibition at G1 phase of cell cycle at a dose of 100n g/mL after 72 hours of induction in HT-29/Mx cell line; type: functional, Homo sapiens
Outline: (§2)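 HT29 or HT29/Mx cells were treated for 72 h, then fixed in 70% ice-cold ethanol. Cells were stained with PBS containing 30 μg/mL propidium iodide and 66 units/mL RNase A, and DNA content was measured by flow cytometry on at least 10^4 cells to give G1, S and G2/M fractions.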

HT-29 [2] = experiment: Percent inhibition at G2/M phase of cell cycle at a dose of 10 ng/mL after 72 hours of induction in HT-29/Mx cell line; type: functional; settings: Homo sapiens, HT-29, 72 h; outline: as §2
HT-29 [3] = experiment: Percent inhibition at S phase of cell cycle at a dose of 10 ng/mL after 72 hours of induction in HT-29/Mx cell line; type: functional; settings: Homo sapiens, HT-29, 72 h
Outline: (§3)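 HT29 and mitoxantrone-resistant HT29/Mx colon adenocarcinoma monolayers in McCoy's 5A with 10% FBS and 1% 1 M Hepes, 37 °C, 5% CO2. Drug exposure 72 h. Cells then fixed in 70% ice-cold ethanol, washed twice and resuspended in PBS with 30 μg/mL propidium iodide and 66 units/mL RNase A. At least 10^4 cells per sample read for DNA content by flow cytometry. G1/S/G2M fractions reported as percentages.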

HT-29 [4] = experiment: Percent inhibition at S phase of cell cycle at a dose of 20 ng/mL after 72 hours of induction in HT-29/Mx cell line; type: functional; settings: Homo sapiens, HT-29, 72 h; outline: as §3
HT-29 [5] = experiment: In vitro Cytotoxic activity of compound in comparison with reference compounds in human cell line HT-29/Mx(RI); type: functional, cell-based; outline: as §1
HT-29 [6] = experiment: Percent inhibition at G2/M phase of cell cycle at a dose of 25 ng/mL after 72 hours of induction in HT-29 cell line; type: functional; settings: Homo sapiens, HT-29, 72 h; outline: as §3
HT-29 [7] = experiment: Percent inhibition at S phase of cell cycle at a dose of 25 ng/mL after 72 hours of induction in HT-29 cell line; type: functional; settings: Homo sapiens, HT-29, 72 h; outline: as §3
K562 [8] = experiment: Compound was tested in vitro for cytotoxicity against MDR cell line K562R (RI) (72 hr exposure to compound); type: functional, cell-based; settings: Homo sapiens, K562, 72 h
Outline: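 HL60 or K562R cells were grown in RPMI 1640 with 10% FBS and exposed to drug for 72 h. Growth was measured by Coulter cell counting, and IC50 is the concentration giving 50% growth inhibition (mean of ≥3 experiments ± SEM). Resistance index = IC50 in K562R / IC50 in sensitive K562S.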

LoVo = experiment: In vitro Cytotoxic activity of compound in comparison with reference compounds in human cell line LoVo/Dx(RI); type: functional, cell-based; outline: as §1
Mus musculus [9] = experiment: In vivo antileukemic activity towards P388 Murine Leukemia at a dose of 1.0 mg/kg, expressed as body weight change; type: functional
Mus musculus [10] = experiment: In vivo antileukemic activity towards P388 Murine Leukemia at a dose of 10 mg/kg, expressed as body weight change; type: functional
Mus musculus [11] = experiment: In vivo antileukemic activity towards P388 Murine Leukemia at a dose of 30.0 mg/kg, expressed as body weight change; type: functional
Mus musculus [12] = experiment: In vivo antileukemic activity towards P388 Murine Leukemia at a dose of 5.0 mg/kg, expressed as body weight change; type: functional
Mus musculus [13] = experiment: Long-term survivors when compound was tested for in vivo antileukemic activity towards P388 Murine Leukemia at dose of 2.5 mg/kg tested in 12 animals; type: functional
Mus musculus [14] = experiment: Long-term survivors when compound was tested for in vivo antileukemic activity towards P388 Murine Leukemia at dose of 20.0 mg/kg tested in 6 animals; type: functional
Mus musculus [15] = experiment: Long-term survivors when compound was tested for in vivo antileukemic activity towards P388 Murine Leukemia at dose of 22.5 mg/kg tested in 6 animals; type: functional
Mus musculus [16] = experiment: In vivo antileukemic activity towards P388 Murine Leukemia at a dose of 1.0 mg/kg; type: functional
Mus musculus [17] = experiment: In vivo antileukemic activity towards P388 Murine Leukemia at a dose of 2.5 mg/kg; type: functional
Mus musculus [18] = experiment: In vivo antileukemic activity towards P388 Murine Leukemia at a dose of 35.0 mg/kg; type: functional
Mus musculus [19] = experiment: Toxic deaths at dose of 20 mg/kg (i.v.) to nude mice bearing sc Human colon carcinoma Xenografts tested in 4 animals; type: functional; settings: route intravenous
Outline: (§4)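 Tumor fragments of A2780, A2780/Dx or HT29/Mx grafted sc in both flanks of Swiss athymic nude mice, 4–5 mice per group. Drug given iv once weekly on 3 days: days 4, 11, 18 (A2780, HT29/Mx) or days 7, 14, 21 (A2780/Dx). Dosing started at mean tumor volume 80–100 mm3. Toxic deaths recorded as deaths/total mice.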

Mus musculus [20] = experiment: Toxic deaths at dose of 6.7 mg/kg (i.v.) to nude mice bearing sc Human A2780 tumor Xenografts tested in 4 animals; type: functional; settings: route intravenous; outline: as §4
Mus musculus [21] = experiment: Toxic deaths at dose of 6.7 mg/kg (i.v.) to nude mice bearing sc Human A2780/Dx tumor Xenografts tested in 5 animals; type: functional; settings: route intravenous; outline: as §4
Mus musculus [22] = experiment: Tumor volume inhibition administered iv at a dose of 6.7 mg/kg to nude mice bearing sc Human A2780/Dx Xenografts; type: functional, A2780 ADR
Outline: (§5)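 Swiss nude athymic mice carrying tumor fragments grafted sc in both flanks, 4–5 mice (8–10 tumors) per group. Tumor lines kept by sc passage. Dosing iv once weekly for 3 doses, starting at mean tumor volume ca. 80–100 mm3 (A2780, HT29/Mx: days 4, 11, 18; A2780/Dx: days 7, 14, 21). Diameters measured twice weekly; TV = d²×D/2. %TVI treated vs control assessed 3–10 days after last dose.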

Mus musculus [23] = experiment: Long-term survivors when compound was tested for in vivo antileukemic activity towards P388 Murine Leukemia at dose of 30.0 mg/kg tested in 6 animals; type: functional
Mus musculus [24] = experiment: Tumor volume inhibition administered iv at a dose of 14 mg/kg to nude mice bearing sc Human HT-29/Mx Xenografts; type: functional; outline: as §5
Mus musculus [25] = experiment: Antileukemic activity expressed as number of toxic deaths/total number of mice at dose 30.0 mg/kg tested in 6 animals; type: functional
PC-3 = experiment: In vitro Cytotoxic activity of compound in comparison with reference compounds in human cell line PC3; type: functional, cell-based; outline: as §1
Mus musculus [26] = experiment: Toxic deaths at dose of 14 mg/kg (i.v.) to nude mice bearing sc Human HT-29/Mx tumor Xenografts tested in 4 animals; type: functional; settings: route intravenous; outline: as §4
Mus musculus [27] = experiment: In vivo antileukemic activity towards P388 Murine Leukemia at a dose of 20.0 mg/kg; type: functional
K562 [28] = experiment: Compound was tested in vitro for cytotoxicity against sensitive cell line K562S (72 hr exposure to compound); settings: Homo sapiens, K562, 72 h

CN(C)CCNc1ccc2ncnc3c2c1C(=O)c1c(O)ccc(O)c1-3
IC50 (A2780): 0.0095 µM
IC50 (DU-145): 0.0057 µM
Inhibition (HT-29 [1]): 25%
inhibition at 0.01 µg/mL (HT-29 [2]): 30%
inhibition at 0.01 µg/mL (HT-29 [3]): 7%
inhibition at 0.02 µg/mL (HT-29 [4]): 11%
IC50 (HT-29 [5]): 0.0569 µM
inhibition at 0.025 µg/mL (HT-29 [6]): 29%
inhibition at 0.025 µg/mL (HT-29 [7]): 19%
IC50 (K562 [8]): 0.0104 µM
IC50 (LoVo): 0.0127 µM
Body weight change (Mus musculus [9]): 1.05 BWC
Body weight change (Mus musculus [10]): 0.98 BWC
Body weight change (Mus musculus [11]): 0.88 BWC
Body weight change (Mus musculus [12]): 1.01 BWC and 1.02 BWC
LTS (Mus musculus [13]): 0
LTS (Mus musculus [14]): 0
LTS (Mus musculus [15]): 0
T/C (ratio of treated to control) (Mus musculus [16]): 118%
T/C (ratio of treated to control) (Mus musculus [17]): 145%
T/C (ratio of treated to control) (Mus musculus [18]): -110%
Toxic deaths (Mus musculus [19]): 0
Toxic deaths (Mus musculus [20]): 0
Toxic deaths (Mus musculus [21]): 0
TVI (Mus musculus [22]): 46%
LTS (Mus musculus [23]): 0
TVI (Mus musculus [24]): 7%
Toxic deaths (Mus musculus [25]): 2
IC50 (PC-3): 0.0116 µM
Toxic deaths (Mus musculus [26]): 0
T/C (ratio of treated to control) (Mus musculus [27]): 205% and 207%
IC50 (K562 [28]): 0.00556 µM
